# Laboratory results from ChEMBL document CHEMBL5329156, “Discovery and development of novel substituted monohydrazides as potent antifungal agents” (RSC Med Chem, 2023).
# Activity calls are given as the source filed them. The calls are words filed in the database; no cut-off is given here.
# Columns and labels:
# Candida albicans [1] = experiment: Antifungal activity against Candida albicans ATCC 10231 assessed as fungal growth inhibition by double dilution method; format: functional
# Outline: (§1)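 Broth microdilution after CLSI M27-A3/M38-A2 with minor changes. Single colony grown overnight in YPD at 35 °C, 200 rpm. Compound final range 0.06-31.3 µg/mL; incubated 48 h at 35 °C.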
# Candida albicans [2] = experiment: Antifungal activity against Candida albicans ATCC 64124 assessed as fungal growth inhibition by double dilution method; format: functional
# Outline: (§2)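 Broth microdilution after CLSI M27-A3/M38-A2 with minor modifications. A single colony was grown overnight in YPD at 35 °C with shaking at 200 rpm. Cells were mixed 1:1 with compound (final 0.06-31.3 µg/mL, from DMSO stocks) and incubated 48 h at 35 °C.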
# Candida albicans [3] = experiment: Antifungal activity against itraconazole/fluconazole susceptible Candida albicans ATCC MYA-2876 assessed as fungal growth inhibition by double dilution method; format: functional; outline: as §2
# Candida albicans [4] = experiment: Antifungal activity against itraconazole/fluconazole resistant Candida albicans ATCC 90819 assessed as fungal growth inhibition by double dilution method; format: functional; outline: as §2
# Candida albicans [5] = experiment: Antifungal activity against itraconazole/fluconazole susceptible Candida albicans ATCC MYA-2310 assessed as fungal growth inhibition by double dilution method; format: functional; outline: as §2
# Candida albicans [6] = experiment: Antifungal activity against itraconazole/fluconazole resistant Candida albicans ATCC MYA-1237 assessed as fungal growth inhibition by double dilution method; format: functional; outline: as §2
# Candida albicans [7] = experiment: Antifungal activity against itraconazole/fluconazole resistant Candida albicans ATCC MYA-1003 assessed as fungal growth inhibition by double dilution method; format: functional; outline: as §2
# Nakaseomyces glabratus [8] = experiment: Antifungal activity against Candida glabrata ATCC 2001 assessed as fungal growth inhibition by double dilution method; format: functional; outline: as §1
# Pichia kudriavzevii [9] = experiment: Antifungal activity against Pichia kudriavzevii ATCC 6258 assessed as fungal growth inhibition by double dilution method; format: functional; outline: as §1
# Nakaseomyces glabratus [10] = experiment: Antifungal activity against Candida glabrata ATCC 22019 assessed as fungal growth inhibition by double dilution method; format: functional; outline: as §1
# [Candida] auris [11] = Antifungal activity against Candida auris AR Bank # 0384 assessed as fungal growth inhibition by double dilution method; format: functional; settings: Candidozyma auris; outline: as §1
# [Candida] auris [12] = Antifungal activity against Candida auris AR Bank # 0390 assessed as fungal growth inhibition by double dilution method; format: functional; settings: Candidozyma auris; outline: as §1
# Cryptococcus neoformans = experiment: Antifungal activity against Cryptococcus neoformans ATCC MYA-895 assessed as fungal growth inhibition by double dilution method; format: functional; outline: as §1
# Aspergillus terreus = experiment: Antifungal activity against Aspergillus terreus ATCC MYA-3633 assessed as fungal growth inhibition by double dilution method; format: functional
# Aspergillus fumigatus [13] = experiment: Antifungal activity against Aspergillus fumigatus NRRL 163 assessed as fungal growth inhibition by double dilution method; format: functional
# Aspergillus flavus = experiment: Antifungal activity against Aspergillus flavus ATCC MYA-3631 assessed as fungal growth inhibition by double dilution method; format: functional
# Aspergillus nidulans = experiment: Antifungal activity against Aspergillus nidulans ATCC 38163 assessed as fungal growth inhibition by double dilution method; format: functional
# Aspergillus fumigatus [14] = experiment: Antifungal activity against Aspergillus fumigatus NRRL 5109 assessed as fungal growth inhibition by double dilution method; format: functional
# Aspergillus fumigatus [15] = experiment: Antifungal activity against Aspergillus fumigatus NRRL 6113 assessed as fungal growth inhibition by double dilution method; format: functional
# [Candida] auris [16] = Antifungal activity against Candida auris AR Bank # 381 assessed as fungal growth inhibition by double dilution method; format: functional; settings: Candidozyma auris; outline: as §1
# [Candida] auris [17] = Antifungal activity against Candida auris AR Bank # 382 assessed as fungal growth inhibition by double dilution method; format: functional; settings: Candidozyma auris; outline: as §1
# [Candida] auris [18] = Antifungal activity against Candida auris AR Bank # 383 assessed as fungal growth inhibition by double dilution method; format: functional; settings: Candidozyma auris; outline: as §1
# [Candida] auris [19] = Antifungal activity against Candida auris AR Bank # 384 assessed as fungal growth inhibition by double dilution method; format: functional; settings: Candidozyma auris; outline: as §1
# [Candida] auris [20] = Antifungal activity against Candida auris AR Bank # 385 assessed as fungal growth inhibition by double dilution method; format: functional; settings: Candidozyma auris; outline: as §1
# [Candida] auris [21] = Antifungal activity against Candida auris AR Bank # 386 assessed as fungal growth inhibition by double dilution method; format: functional; settings: Candidozyma auris; outline: as §1
# [Candida] auris [22] = Antifungal activity against Candida auris AR Bank # 387 assessed as fungal growth inhibition by double dilution method; format: functional; settings: Candidozyma auris; outline: as §1
# [Candida] auris [23] = Antifungal activity against Candida auris AR Bank # 388 assessed as fungal growth inhibition by double dilution method; format: functional; settings: Candidozyma auris; outline: as §1
# [Candida] auris [24] = Antifungal activity against Candida auris AR Bank # 389 assessed as fungal growth inhibition by double dilution method; format: functional; settings: Candidozyma auris; outline: as §1
# [Candida] auris [25] = Antifungal activity against Candida auris AR Bank # 390 assessed as fungal growth inhibition by double dilution method; format: functional; settings: Candidozyma auris; outline: as §1
# Candida duobushaemulonii [26] = experiment: Antifungal activity against Candida duobushaemulonii AR Bank # 391 assessed as fungal growth inhibition by double dilution method; format: functional; settings: Candidozyma duobushaemuli; outline: as §1
# Candida duobushaemulonii [27] = experiment: Antifungal activity against Candida duobushaemulonii AR Bank # 392 assessed as fungal growth inhibition by double dilution method; format: functional; settings: Candidozyma duobushaemuli; outline: as §1
# [Candida] haemuloni [28] = Antifungal activity against Candida haemulonii AR Bank # 393 assessed as fungal growth inhibition by double dilution method; format: functional; settings: Candidozyma haemuli; outline: as §1
# Candida duobushaemulonii [29] = experiment: Antifungal activity against Candida duobushaemulonii AR Bank # 394 assessed as fungal growth inhibition by double dilution method; format: functional; settings: Candidozyma duobushaemuli; outline: as §1
# [Candida] haemuloni [30] = Antifungal activity against Candida haemulonii AR Bank # 395 assessed as fungal growth inhibition by double dilution method; format: functional; settings: Candidozyma haemuli; outline: as §1
# Kodamaea ohmeri = experiment: Antifungal activity against Kodamaea ohmeri AR Bank # 396 assessed as fungal growth inhibition by double dilution method; format: functional; outline: as §1
# Pichia kudriavzevii [31] = experiment: Antifungal activity against Pichia kudriavzevii AR Bank # 397 assessed as fungal growth inhibition by double dilution method; format: functional; outline: as §1
# Clavispora lusitaniae = experiment: Antifungal activity against Clavispora lusitaniae AR Bank # 398 assessed as fungal growth inhibition by double dilution method; format: functional; outline: as §1
# Saccharomyces cerevisiae [32] = experiment: Antifungal activity against Saccharomyces cerevisiae AR Bank # 399 assessed as fungal growth inhibition by double dilution method; format: functional; outline: as §1
# Saccharomyces cerevisiae [33] = experiment: Antifungal activity against Saccharomyces cerevisiae AR Bank # 400 assessed as fungal growth inhibition by double dilution method; format: functional; outline: as §1
# J774.A1 = experiment: Cytotoxicity against J774A.1 cells assessed as reduction in cell viability at 31.3 microg/ml; format: toxicity, cell-based; settings: mouse, dose 31.3 µg/ml
# Outline: (§3)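 Cells in DMEM with 10% FBS and 1% Pen/Strep, seeded at 10,000 cells/well and held overnight at 37 °C, 5% CO2. Compounds added at final 31.3-0.12 µg/mL (0.05% DMSO vehicle) for 24 h. Resazurin then added for 6 h; fluorescence read at ex 560/em 590. Triton X-100 1% as positive control; values normalized to vehicle. Run in quadruplicate.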
# HEK293 = experiment: Cytotoxicity against human HEK-293 cells assessed as reduction in cell viability at 31.3 microg/ml; format: toxicity, cell-based; settings: dose 31.3 µg/ml; outline: as §3
# [34] = Cytotoxicity against human HepG2 cells assessed as cell survival at 31.3 microg/ml relative to control; format: toxicity, cell-based; settings: at 31.3 µg/mL, read-out: Activity; outline: as §3
# Candida albicans [35] = experiment: Antibiofilm activity against Candida albicans ATCC 10231 assessed as reduction in biofilm production at 1.96 to 3.9 microg/ml by biofilm formation assay; format: functional, organism-based; settings: dose 1.96-3.9 µg/ml
# HepG2 = experiment: Cytotoxicity against human HepG2 cells assessed as reduction in cell viability upto 31.3 microg/ml; format: toxicity, cell-based; settings: dose < 31.3 µg/ml; outline: as §3
structure (smiles),measurement,setting,value
O=C(NNc1cc(F)cc(F)c1)c1ccccn1,MIC,Candida albicans [1],≤ 0.06 µg/mL
same,MIC,Candida albicans [2],0.98 µg/mL
same,MIC,Candida albicans [3],0.98 µg/mL
same,MIC,Candida albicans [4],0.98 µg/mL
same,MIC,Candida albicans [5],0.98 µg/mL
same,MIC,Candida albicans [6],1.95 µg/mL
same,MIC,Candida albicans [7],0.49 µg/mL
same,MIC,Nakaseomyces glabratus [8],7.8 µg/mL
same,MIC,Pichia kudriavzevii [9],0.24 µg/mL
same,MIC,Nakaseomyces glabratus [10],1.95 µg/mL
same,MIC,[Candida] auris [11],0.24 µg/mL
same,MIC,[Candida] auris [12],0.49 µg/mL
same,MIC,Cryptococcus neoformans,0.24 µg/mL
same,MIC,Aspergillus terreus,0.98 µg/mL
same,MIC,Aspergillus fumigatus [13],> 31.3 µg/mL
same,MIC,Aspergillus flavus,1.95 µg/mL
same,MIC,Aspergillus nidulans,0.49 µg/mL
same,MIC,Aspergillus fumigatus [14],> 31.3 µg/mL
same,MIC,Aspergillus fumigatus [15],31.3 µg/mL
same,MIC,[Candida] auris [16],0.98 µg/mL
same,MIC,[Candida] auris [17],0.12 µg/mL
same,MIC,[Candida] auris [18],0.24 µg/mL
same,MIC,[Candida] auris [19],0.98 µg/mL
same,MIC,[Candida] auris [20],0.24 µg/mL
same,MIC,[Candida] auris [21],≤ 0.06 µg/mL
same,MIC,[Candida] auris [22],0.24 µg/mL
same,MIC,[Candida] auris [23],0.24 µg/mL
same,MIC,[Candida] auris [24],0.24 µg/mL
same,MIC,[Candida] auris [25],0.49 µg/mL
same,MIC,Candida duobushaemulonii [26],0.24 µg/mL
same,MIC,Candida duobushaemulonii [27],0.49 µg/mL
same,MIC,[Candida] haemuloni [28],0.49 µg/mL
same,MIC,Candida duobushaemulonii [29],0.24 µg/mL
same,MIC,[Candida] haemuloni [30],0.24 µg/mL
same,MIC,Kodamaea ohmeri,0.12 µg/mL
same,MIC,Pichia kudriavzevii [31],0.12 µg/mL
same,MIC,Clavispora lusitaniae,0.49 µg/mL
same,MIC,Saccharomyces cerevisiae [32],1.95 µg/mL
same,MIC,Saccharomyces cerevisiae [33],0.98 µg/mL
same,Activity,J774.A1,Non-Toxic
same,Activity,HEK293,Non-Toxic
same,viability at 31.3 microg/ml,[34],89%
same,Activity,Candida albicans [35],inactive
O=C(NNc1cccc(F)c1)c1ccccn1,MIC,Candida albicans [1],≤ 0.06 µg/mL
same,MIC,Candida albicans [2],0.98 µg/mL
same,MIC,Candida albicans [3],0.98 µg/mL
same,MIC,Candida albicans [4],0.49 µg/mL
same,MIC,Candida albicans [5],1.95 µg/mL
same,MIC,Candida albicans [6],0.98 µg/mL
same,MIC,Candida albicans [7],0.98 µg/mL
same,MIC,Nakaseomyces glabratus [8],1.95 µg/mL
same,MIC,Pichia kudriavzevii [9],0.24 µg/mL
same,MIC,Nakaseomyces glabratus [10],1.95 µg/mL
same,MIC,[Candida] auris [11],1.95 µg/mL
same,MIC,[Candida] auris [12],0.24 µg/mL
same,MIC,Cryptococcus neoformans,0.12 µg/mL
same,MIC,Aspergillus terreus,1.95 µg/mL
same,MIC,Aspergillus fumigatus [13],> 31.3 µg/mL
same,MIC,Aspergillus flavus,7.8 µg/mL
same,MIC,Aspergillus nidulans,0.49 µg/mL
same,MIC,Aspergillus fumigatus [14],> 31.3 µg/mL
same,MIC,Aspergillus fumigatus [15],> 31.3 µg/mL
same,MIC,[Candida] auris [16],0.49 µg/mL
same,MIC,[Candida] auris [17],0.98 µg/mL
same,MIC,[Candida] auris [18],1.95 µg/mL
same,MIC,[Candida] auris [19],1.95 µg/mL
same,MIC,[Candida] auris [20],0.98 µg/mL
same,MIC,[Candida] auris [21],0.49 µg/mL
same,MIC,[Candida] auris [22],0.49 µg/mL
same,MIC,[Candida] auris [23],0.49 µg/mL
same,MIC,[Candida] auris [24],0.12 µg/mL
same,MIC,[Candida] auris [25],0.24 µg/mL
same,MIC,Candida duobushaemulonii [26],0.49 µg/mL
same,MIC,Candida duobushaemulonii [27],0.24 µg/mL
same,MIC,[Candida] haemuloni [28],0.12 µg/mL
same,MIC,Candida duobushaemulonii [29],0.49 µg/mL
same,MIC,[Candida] haemuloni [30],≤ 0.06 µg/mL
same,MIC,Kodamaea ohmeri,0.24 µg/mL
same,MIC,Pichia kudriavzevii [31],0.24 µg/mL
same,MIC,Clavispora lusitaniae,0.98 µg/mL
same,MIC,Saccharomyces cerevisiae [32],1.95 µg/mL
same,MIC,Saccharomyces cerevisiae [33],1.95 µg/mL
same,Activity,J774.A1,Non-Toxic
same,Activity,HEK293,Non-Toxic
same,Activity,HepG2,Non-Toxic
same,Activity,Candida albicans [35],Active
